Source: PubChem
Only some compounds are listed: those with a hit (about 2.9% of all), similar ones and a draw of the others.
ABHD4 inh: ABHD4 inhibitors, primary screen, biochemical, fluorescence polarization, mouse | 370,000 tested, 0.54% active | AID 720543, 2013 | (Lyso)-N-acylphosphatidylethanolamine lipase (Mus musculus), Q8VD66 | inhibition, % at 8.92 µM | purified mABHD4, FP-Rh probe fluorescence polarization;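 active = inhibition exceeding the mean over every tested compound plus 3 SD, cut at about 30% in these data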;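 also: 0% = plate median of compound wells and 100% = S159A mutant with DMSO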
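Assay system: mABHD4 protein; medium: HEPES pH 7.0, NaCl, Pluronic buffer; dosing: 8.92 µM, single dose; schedule: 45 min + 60 min at 25 °C; signal: FP readout, ex 525 nm / em 598 nm; read-out: normalized percent inhibition of probe labeling; repeats: single replicate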
ATG4B inh: ATG4B protease inhibitors, primary screen, biochemical, fluorescence, uHTS; ATG4B cleavage of LC3-PLA2, NBD-HPC fluorescence, 1 h; AID 504462, 2011; inhibition, % at 8.33 µM; Cysteine protease ATG4B (Homo sapiens), Q9Y4P1; 340,000 tested, 0.51% active; in the data active = inhibition above about 40%
SIAE primary: human SIAE inhibitors, primary screen, biochemical, fluorescence polarization, FP-Rh probe, 1536-well HTS; SIAE FP-Rh probe binding; 370,000 tested, 0.69% active; inhibition, % at 9.66 µM; Sialate O-acetylesterase (Homo sapiens), Q9HAT2;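 active = inhibition above a cutoff: mean of compounds within the control limits plus 3 SD of those, cut at about 17% in these data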;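 also: 0% = plate median of compound wells and 100% = probe without SIAE protein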
PRMT1 inh: PRMT1 methyltransferase inhibitors, primary screen, biochemical, fluorescence polarization. inhibition, % at 2.79 µM. 370,000 tested, 1.3% active. AID 652257, 2013. recombinant PRMT1, activity-based probe fluorescence polarization;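 active = inhibition above about 21% made by adding two undisclosed values, limit read from the data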
Target sequence (Q99873 whole entry, looked up): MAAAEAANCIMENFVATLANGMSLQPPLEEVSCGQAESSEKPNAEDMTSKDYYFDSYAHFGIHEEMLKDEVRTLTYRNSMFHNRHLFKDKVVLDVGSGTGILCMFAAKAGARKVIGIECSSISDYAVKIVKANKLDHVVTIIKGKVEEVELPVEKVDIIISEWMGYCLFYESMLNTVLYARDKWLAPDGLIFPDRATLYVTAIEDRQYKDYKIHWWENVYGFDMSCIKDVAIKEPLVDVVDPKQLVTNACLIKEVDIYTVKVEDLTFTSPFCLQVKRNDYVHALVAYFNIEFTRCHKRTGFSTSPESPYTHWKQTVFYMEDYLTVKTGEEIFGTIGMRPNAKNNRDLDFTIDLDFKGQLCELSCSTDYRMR
TCR CD3 inh: inhibitors of human TCR-CD3 interaction, primary screen, biochemical, fluorescence, TAMRA-labeled TCR probe; 360,000 tested, 0.37% active; inhibition, % at 9.4 µM; AID 651800, 2012; in the data active = inhibition above about 19%;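 also: recombinant mutant TCR 2C K166C tagged with TAMRA read by polarization; 0% = receptor in buffer alone and 100% = receptor with positive control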
HTRA1 inhibitor: HTRA1 serine protease inhibitors, primary screen, biochemical, fluorescence polarization, HTS | Q92743 | recombinant HTRA1, FP-rhodamine activity-based probe | inhibition, % at 5.96 µM | 340,000 tested, 0.5% active | AID 504803, 2011; in the data active = inhibition above about 36%;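 also: 0% = enzyme with DMSO and 100% = wells lacking enzyme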
PRMT1 inh conf: PRMT1 methyltransferase inhibitors, confirmation, biochemical, fluorescence polarization, triplicate | shares compounds with PRMT1 inh | recombinant His-PRMT1, activity-based probe fluorescence polarization | inhibition, % at 2.79 µM | 3,300 tested, 42% active | AID 687036, 2013;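 active = mean inhibition across replicates above the hit cutoff derived for the earlier primary screen, cut at about 22% in these data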
Starred values were filed as active, the others as inactive; . = no result shown.

SMILES | ABHD4 inh | ATG4B inh | SIAE primary | PRMT1 inh | TCR CD3 inh | HTRA1 inhibitor | PRMT1 inh conf
COc1ccc(Cn2c(C)c(CC(=O)Nc3ccc(Oc4cccnc4)c(C)c3)c3ccccc32)cc1 | -1 | . | 3 | 3 | 2 | . | .
Cc1ccc(-n2c(SCC(=O)c3ccc(-c4ccccc4)cc3)nnc2-c2ccc(C(C)(C)C)cc2)cc1 | 0 | . | -2 | -3 | . | . | .
O=C1/C(=C/c2ccco2)SC(=S)N1C1CCS(=O)(=O)C1 (configuration not stated) | 23 | -5 | 17 | 36* | 1 | 14 | 6
Cc1cc(Br)cn2c(Cc3ccccc3C(F)(F)F)c(-c3ccc(F)cc3)nc12 | -25 | . | -9 | 2 | -8 | . | .
CCC1(c2ccc(F)cc2)NC(=O)N(CC(=O)N2c3ccccc3NC(=O)C2(C)C)C1=O (configuration not stated) | 1 | -1 | -1 | -3 | -2 | -1 | .
Cc1nn(CCc2nc(-c3ccco3)cs2)c2[nH]c(=O)cc(C(F)(F)F)c12 | 9 | 19 | 6 | 34* | 8 | 0 | 7
COC(=O)c1c(N)sc(C(=O)NCCc2ccccc2)c1C | 1 | 3 | 3 | 26* | 1 | 3 | 30*
CC(C)CNC(=O)OCc1cn(Cc2cccc(F)c2F)nn1 | 2 | . | 7 | 0 | . | . | .
CC(=O)NC1=NC(=O)/C(=C/c2cn(C(C)=O)nc2-c2ccccc2)S1 | -21 | 2 | -8 | 31* | -2 | -4 | 27*
Cc1cc(C)nc(SSc2nc(C)cc(C)n2)n1 | 15 | -1 | 0 | 89* | -4 | 5 | 82*
CC(=Nc1ccccc1O)c1sc2ccccc2c1O | 16 | -7 | 5 | 34* | -3 | 27 | 25*
O=C(NNc1nc(-c2ccccc2)cs1)c1cccs1 | 3 | -5 | 6 | 51* | -1 | . | -2
COc1ccc2[nH]c(C)c(CCN(Cc3cccs3)C(=S)Nc3ccccc3)c2c1 | 9 | -15 | 3 | 29* | -1 | 10 | 11
COc1cc(NC(=O)[C@@H](Cc2ccccc2)NC(=O)[C@H]2O[C@@H](n3ccc(=O)[nH]c3=O)[C@H](O)[C@@H]2O)cc(OC)c1OC | -1 | . | -6 | 3 | -2 | . | .
COc1cc(C=Nn2c(-c3n[nH]c4c3CCC4)n[nH]c2=S)ccc1OCc1ccccc1 | -3 | . | 3 | 5 | . | . | .
CCC1=NN2C(=N)/C(=C\c3cccn3-c3ccc(Cl)cc3)C(=O)N=C2S1 | -1 | 12 | -2 | 2 | -3 | -4 | .
C[C@@H]1[C@H](O)[C@@H](C)/C=C/C=C/C=C/C=C/C=C/C=C/C=C/[C@H](OC2O[C@H](C)[C@@H](O)[C@H](N)[C@@H]2O)C[C@@H]2O[C@](O)(C[C@@H](O)C[C@@H](O)[C@H](O)CC[C@@H](O)C[C@@H](O)CC(=O)O[C@H]1C)C[C@H](O)[C@H]2C(=O)O (some centres not stated) | -7 | . | -3 | 3 | . | . | .
CCCOc1ccc(N2C(=O)CC(N3CCC(c4nncn4CC)CC3)C2=O)cc1 (configuration not stated) | 4 | 0 | 1 | 39* | 3 | 9 | 0
O=C(Nc1ccc(Br)cc1)O[C@@H]1CC[C@@]23CCCN2C(=O)CCC[C@H]3C1 | -2 | . | -2 | -1 | . | . | .
Cn1cccc1Cc1nnc(SCC(=O)Nc2nccs2)n1C | 0 | 3 | 3 | 6 | 9 | 4 | .
O=C(O)/C(=C\c1ccco1)NC(=O)c1cccc2ccccc12 | 9 | 8 | 0 | 33* | -2 | -7 | 7
Cc1ccc(-n2c(SCC(=O)Nc3ccc4c5c(cccc35)CC4)nc(O)cc2=O)cc1 | -3 | 8 | -4 | 1 | 3 | -64 | .
O=C(c1ccc(F)c(F)c1)N1CCC(Oc2cccnc2)CC1 | 0 | . | 0 | -8 | . | . | .
O=C(CC1Sc2ncnn2C1=O)Nc1ccccc1 (configuration not stated) | -4 | 3 | 11 | 77* | 4 | -2 | 74*
C(#Cc1ccccc1)C[N+]1(CC#Cc2ccccc2)CCCC1 | -6 | -4 | -2 | -2 | 6 | 3 | .
SMILES | ABHD4 inh | ATG4B inh | SIAE primary | PRMT1 inh | TCR CD3 inh | HTRA1 inhibitor | PRMT1 inh conf
COc1cccc(/C=C2\CC3(OC(=O)c4ccc(Cl)cc4)CCCN2C3)c1 (configuration not stated) | -1 | . | -4 | -2 | . | . | .
Cc1cccc(C)c1NC(=O)COC(=O)CCc1c[nH]c2ccccc12 | 10 | -53 | 6 | 30* | 16 | 1 | -1
c1coc(-c2nnc3sc(Cc4cccs4)nn23)c1 | 19 | 2 | -3 | 64* | 8 | 15 | 5
Cc1cccc(NC(=O)C(NS(=O)(=O)c2ccc3c(c2)CCC(=O)N3)c2ccccc2)n1 (configuration not stated) | 6 | -2 | 6 | 47* | -1 | -13 | 48*
CCOc1ccc(-n2c(COc3ccccc3)nnc2SCC(=O)Nc2ccc(OCc3ccccc3)cc2)cc1 | -6 | . | -2 | -4 | . | . | .
COC(=O)[C@H](CC(C)C)N(CCCc1cn(Cc2ccc(C)cc2)nn1)S(=O)(=O)c1ccc(F)cc1Br | 0 | . | -4 | -1 | . | . | .
Oc1ccccc1C(=S)N1CCN(C(=S)c2ccccc2O)CC1 | -5 | -9 | 1 | 42* | -12 | 1 | 19
COc1ccc(S(=O)(=O)c2c(N)n(Cc3ccco3)c3nc4ccccc4nc23)cc1 | -13 | 8 | -8 | 28* | -7 | 6 | 18
Cc1ccc(CN(C)C(=O)c2ccc3c(c2)NC(=O)CS3)o1 | 5 | 3 | 10 | 40* | 1 | 3 | 5
COc1ccc(NC(=O)C2=CC(c3ccc(OC)cc3)=NS(=O)(=O)N2C)cc1 | -12 | -10 | -8 | 1 | -1 | -14 | .
CC1(C)C2CCC(CN=C(N)CSS(=O)(=O)O)C1C2 (configuration not stated) | -12 | . | 1 | 88* | -8 | 1 | 69*
O=C(NCCN1CCC(Cc2ccccc2)CC1)C1CCCN(S(=O)(=O)c2ccccc2)C1 (configuration not stated) | 7 | . | -1 | 2 | . | . | .
Cc1ccc(NC(=O)c2cc(-c3ccc(C)o3)nc3ccccc23)cc1 | -8 | -3 | -6 | 49* | -7 | -25 | 25*
CC1(C(=O)CSc2nc3ccccc3s2)CCC(=O)O1 (configuration not stated) | 2 | 2 | 6 | 29* | 11 | 6 | 22*
O=C(N/N=C/C=C\c1ccco1)c1cccnc1 | 2 | -7 | 13 | 8 | 7 | 6 | .
N#Cc1ccc(Cn2ccc3ccc(-c4ccc5ccn(Cc6ccccc6)c5c4)cc32)cc1 | 9 | . | -5 | 0 | . | . | .
COc1ccc(N2CSC3=C(C#N)C(c4cc(OC)c(OC)cc4OC)CC(=O)N3C2)c(OC)c1 (configuration not stated) | 22 | -22 | 6 | 39* | -5 | 9 | 63*
